Experimental data of several laboratories.
Lines come from different studies, so protocols differ.
Target: Cytochrome P450 2D6 (CYP2D6, Homo sapiens, UniProt P10635)
Read-out: enzyme activity
Action: inhibitor

For O=c1c(O)c(-c2ccc(O)c(O)c2)oc2cc(O)cc(O)c12, the IC50 was 0.65 µM (fluorescence; pH 7.4).
With Cc1ccc2nc(-c3ccccc3)c(CNc3ccc(F)cc3)n2c1 the IC50 was 2.3 µM.
With Cc1coc([C@H]2C[C@H]3[C@@H](CF)SC(N)=N[C@@]3(c3ccc(F)cc3F)CO2)n1 the IC50 was > 30 µM (human; liver microsomes; pH 7.4).
COc1ccc2c(Cc3ccccc3F)c3n(c(=O)c2c1OC)CCc1cc2c(cc1-3)OCO2 gave an IC50 of > 10 µM.
With C=CC(=O)Nc1cc(Nc2nccc(Nc3cc(Cl)c(F)cc3C(C)(C)O)n2)c(OC)cc1N1CC[C@@H](N(C)C)C1 the IC50 was 6.3 µM (human; liver microsomes).
For CCOC(=O)C1CCN(C(=O)c2ccc(N(CC)Cc3cnc4nc(N)nc(N)c4n3)cc2)CC1, the IC50 was 51.3 µM (luciferase).
With Cc1cc2c(F)c(Oc3ncnn4cc(OC[C@@H](C)O)c(C)c34)ccc2[nH]1 the IC50 was 34.7 µM (fluorescence; 15 min).
N#C[C@H](C[C@@H]1CCCNC1=O)NC(=O)[C@H](CC1CC1)NC(=O)c1cc2cccc(Cl)c2[nH]1 has an IC50 of 50.7 µM (human; liver microsomes).
Fc1ccc(Nc2c(-c3ccccn3)nc3ccc(C4CC4)cn23)cc1 has an IC50 of 1.5 µM.
Cc1coc([C@H]2C[C@H]3[C@@H](C)SC(N)=N[C@@]3(c3ccc(F)cc3F)CO2)n1 has an IC50 of > 30 µM (human; liver microsomes; pH 7.4).
With C[C@@H](c1ccc2nccn2c1)n1nnc2ncc(-c3cnn(C)c3)nc21 the IC50 was 24 µM (human; liver microsomes; pH 7.4).
With Nc1nc(N)c2nc(CNc3ccc(C(=O)NCCc4ccccc4)cc3)cnc2n1 the IC50 was 10.5 µM (luciferase).
